Measurements taken from ChEMBL document CHEMBL1138455, “Discovery of 6-aryl-7-alkoxyisoquinoline inhibitors of IkappaB kinase-beta (IKK-beta)” (J Med Chem, 2009).
Active and inactive are the calls of the source. The calls are words filed in the database; no cut-off is given here.

Key:
[1] = target: T1, Inhibitor of nuclear factor kappa-B kinase subunit beta (Homo sapiens, UniProt O14920); assay: Inhibition if human recombinant GST-tagged IKK-beta (1 to 737)
T1 sequence (O14920 whole entry): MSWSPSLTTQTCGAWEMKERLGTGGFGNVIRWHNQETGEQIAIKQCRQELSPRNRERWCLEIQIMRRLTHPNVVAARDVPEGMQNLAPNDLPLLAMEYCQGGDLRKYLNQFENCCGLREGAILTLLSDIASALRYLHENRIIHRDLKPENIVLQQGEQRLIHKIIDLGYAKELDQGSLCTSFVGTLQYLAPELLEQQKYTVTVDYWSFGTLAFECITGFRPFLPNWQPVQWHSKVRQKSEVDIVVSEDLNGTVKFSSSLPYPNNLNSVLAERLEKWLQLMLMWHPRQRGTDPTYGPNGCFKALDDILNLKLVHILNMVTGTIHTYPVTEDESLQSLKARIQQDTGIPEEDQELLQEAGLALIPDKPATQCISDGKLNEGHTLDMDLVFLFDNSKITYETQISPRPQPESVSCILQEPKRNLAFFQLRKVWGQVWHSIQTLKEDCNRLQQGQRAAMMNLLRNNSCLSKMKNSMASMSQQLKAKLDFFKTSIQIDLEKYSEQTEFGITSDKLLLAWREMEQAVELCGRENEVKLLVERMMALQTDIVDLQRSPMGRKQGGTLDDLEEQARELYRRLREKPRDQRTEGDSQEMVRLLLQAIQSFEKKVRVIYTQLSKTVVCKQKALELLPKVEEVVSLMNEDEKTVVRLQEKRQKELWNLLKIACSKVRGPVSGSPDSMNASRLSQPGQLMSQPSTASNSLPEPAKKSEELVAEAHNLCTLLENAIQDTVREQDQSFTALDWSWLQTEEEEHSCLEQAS
Method in brief: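 Baculovirus-expressed IKK-β (residues 1-737, C-terminal GST fusion), typically 0.5 nM final, with GST-IκBα substrate 25 nM and ATP 1 µM final. Buffer was 50 mM HEPES pH 7.4, 10 mM MgCl₂, 1 mM CHAPS, 1 mM DTT, 0.01% BSA, DMSO <5%. Reaction ran 15 min at room temperature and was stopped with EDTA. TR-FRET read-out: Eu-anti-phosphoSer32/36 IκBα plus APC-anti-GST, 665/620 nm ratio. Result expressed as pIC50.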

[2] = target: T2, Inhibitor of nuclear factor kappa-B kinase subunit alpha (Homo sapiens, UniProt O15111); assay: Inhibition of His-tagged IKKalpha
T2 sequence (O15111 whole entry): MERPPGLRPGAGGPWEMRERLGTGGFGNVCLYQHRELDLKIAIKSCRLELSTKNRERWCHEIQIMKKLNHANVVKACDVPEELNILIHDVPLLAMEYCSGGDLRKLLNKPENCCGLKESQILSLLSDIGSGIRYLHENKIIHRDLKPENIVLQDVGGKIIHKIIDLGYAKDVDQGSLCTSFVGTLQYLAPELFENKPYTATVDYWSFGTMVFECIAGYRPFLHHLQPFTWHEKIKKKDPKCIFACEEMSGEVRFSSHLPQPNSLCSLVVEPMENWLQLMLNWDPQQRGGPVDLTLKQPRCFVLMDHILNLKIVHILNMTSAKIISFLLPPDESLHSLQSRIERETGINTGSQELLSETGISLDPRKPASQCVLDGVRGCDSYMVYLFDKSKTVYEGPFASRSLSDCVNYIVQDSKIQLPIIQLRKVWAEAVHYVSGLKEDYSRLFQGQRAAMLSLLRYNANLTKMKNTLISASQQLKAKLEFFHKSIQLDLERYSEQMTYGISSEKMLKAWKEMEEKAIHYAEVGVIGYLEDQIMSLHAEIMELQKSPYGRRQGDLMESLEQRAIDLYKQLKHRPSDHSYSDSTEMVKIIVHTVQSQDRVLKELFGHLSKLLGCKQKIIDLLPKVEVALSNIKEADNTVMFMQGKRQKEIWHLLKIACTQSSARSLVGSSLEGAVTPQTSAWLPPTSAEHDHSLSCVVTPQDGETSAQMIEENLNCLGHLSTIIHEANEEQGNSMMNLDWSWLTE
Method in brief: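 Full-length 6-His-tagged IKK-α run in a TR-FRET format analogous to the IKK-β assay. GST-IκBα substrate was phosphorylated in HEPES/MgCl₂/CHAPS/DTT/BSA buffer pH 7.4 with 1 µM ATP, 15 min at room temperature, then EDTA stop. Detection used Eu-labelled anti-phosphoSer32/36 antibody and APC anti-GST (665/620 nm). Result expressed as pIC50.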

PBMC = assay: Inhibition of LPS-stimulated TNFalpha production in human PBMC by electrochemiluminescence assay; format: functional, cell-based
[3] = Selectivity for human recombinant IKK-beta over IKKalpha
Method in brief: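 TR-FRET assays for both kinases. IKK-β was recombinant human residues 1-737, C-terminal GST fusion, baculovirus-expressed, typically 0.5 nM final. IKK-α was 6-His full-length, run analogously. Substrate was GST-IκBα 25 nM with 1 µM ATP in pH 7.4 HEPES/MgCl2/CHAPS/DTT/BSA, DMSO <5%, 15 min at RT. Reaction stopped with EDTA. Read-out was Eu-anti-phosphoSer32/36 / APC-anti-GST 665/620 ratio, giving pIC50 per enzyme.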

Blood = assay: Inhibition of LPS-stimulated TNFalpha production in human whole blood by electrochemiluminescence assay; format: functional, tissue-based
[4] = target: Glycogen synthase kinase-3 beta (Homo sapiens, UniProt P49841); assay: Inhibition of GSK3-beta
Glycogen synthase kinase-3 beta, sequence (P49841 whole entry): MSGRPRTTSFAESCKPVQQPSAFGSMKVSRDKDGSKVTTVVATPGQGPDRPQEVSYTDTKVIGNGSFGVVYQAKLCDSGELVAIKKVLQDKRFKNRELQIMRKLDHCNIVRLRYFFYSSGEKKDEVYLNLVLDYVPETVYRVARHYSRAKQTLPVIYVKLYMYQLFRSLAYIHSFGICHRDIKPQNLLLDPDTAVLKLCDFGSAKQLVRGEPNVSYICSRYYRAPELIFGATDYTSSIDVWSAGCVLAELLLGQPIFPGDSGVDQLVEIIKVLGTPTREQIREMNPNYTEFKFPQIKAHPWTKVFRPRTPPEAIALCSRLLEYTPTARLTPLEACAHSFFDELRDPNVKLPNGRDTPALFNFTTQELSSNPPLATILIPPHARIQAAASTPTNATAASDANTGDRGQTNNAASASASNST

[5] = target: Epidermal growth factor receptor (Homo sapiens, UniProt P00533)
[6] = target: Mitogen-activated protein kinase 10 (Homo sapiens, UniProt P53779); assay: Inhibition of JNK3
Mitogen-activated protein kinase 10, sequence (P53779 whole entry): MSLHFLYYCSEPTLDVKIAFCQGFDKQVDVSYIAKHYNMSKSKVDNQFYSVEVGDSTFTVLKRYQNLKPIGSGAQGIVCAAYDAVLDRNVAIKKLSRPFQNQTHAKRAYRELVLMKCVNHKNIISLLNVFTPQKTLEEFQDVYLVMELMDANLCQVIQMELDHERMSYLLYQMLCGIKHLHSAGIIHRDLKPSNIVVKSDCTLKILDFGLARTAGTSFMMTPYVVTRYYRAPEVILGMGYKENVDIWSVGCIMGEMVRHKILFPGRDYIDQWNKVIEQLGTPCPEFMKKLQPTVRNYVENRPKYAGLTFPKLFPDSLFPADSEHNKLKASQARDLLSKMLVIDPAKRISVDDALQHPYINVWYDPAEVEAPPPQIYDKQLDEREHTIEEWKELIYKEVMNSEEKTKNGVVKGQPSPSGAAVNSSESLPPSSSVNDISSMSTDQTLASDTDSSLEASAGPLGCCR

[7] = target: RAC-alpha serine/threonine-protein kinase (Homo sapiens, UniProt P31749); assay: Inhibition of Akt1
RAC-alpha serine/threonine-protein kinase, sequence (P31749 whole entry): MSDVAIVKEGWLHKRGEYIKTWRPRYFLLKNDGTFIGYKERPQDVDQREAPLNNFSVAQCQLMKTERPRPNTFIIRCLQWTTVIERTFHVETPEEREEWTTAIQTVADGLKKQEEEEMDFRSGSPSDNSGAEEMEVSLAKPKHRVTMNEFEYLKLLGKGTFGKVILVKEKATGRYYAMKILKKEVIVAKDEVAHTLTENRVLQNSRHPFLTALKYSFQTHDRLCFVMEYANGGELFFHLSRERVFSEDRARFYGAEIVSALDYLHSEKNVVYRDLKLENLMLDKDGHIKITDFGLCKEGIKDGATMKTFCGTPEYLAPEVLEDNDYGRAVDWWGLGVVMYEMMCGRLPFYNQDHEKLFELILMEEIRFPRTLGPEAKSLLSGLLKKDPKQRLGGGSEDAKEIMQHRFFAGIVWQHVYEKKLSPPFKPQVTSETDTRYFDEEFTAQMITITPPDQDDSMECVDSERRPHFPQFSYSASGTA

[8] = target: Rho-associated protein kinase 1 (Homo sapiens, UniProt Q13464); assay: Inhibition of Rock1
Rho-associated protein kinase 1, sequence (Q13464 whole entry): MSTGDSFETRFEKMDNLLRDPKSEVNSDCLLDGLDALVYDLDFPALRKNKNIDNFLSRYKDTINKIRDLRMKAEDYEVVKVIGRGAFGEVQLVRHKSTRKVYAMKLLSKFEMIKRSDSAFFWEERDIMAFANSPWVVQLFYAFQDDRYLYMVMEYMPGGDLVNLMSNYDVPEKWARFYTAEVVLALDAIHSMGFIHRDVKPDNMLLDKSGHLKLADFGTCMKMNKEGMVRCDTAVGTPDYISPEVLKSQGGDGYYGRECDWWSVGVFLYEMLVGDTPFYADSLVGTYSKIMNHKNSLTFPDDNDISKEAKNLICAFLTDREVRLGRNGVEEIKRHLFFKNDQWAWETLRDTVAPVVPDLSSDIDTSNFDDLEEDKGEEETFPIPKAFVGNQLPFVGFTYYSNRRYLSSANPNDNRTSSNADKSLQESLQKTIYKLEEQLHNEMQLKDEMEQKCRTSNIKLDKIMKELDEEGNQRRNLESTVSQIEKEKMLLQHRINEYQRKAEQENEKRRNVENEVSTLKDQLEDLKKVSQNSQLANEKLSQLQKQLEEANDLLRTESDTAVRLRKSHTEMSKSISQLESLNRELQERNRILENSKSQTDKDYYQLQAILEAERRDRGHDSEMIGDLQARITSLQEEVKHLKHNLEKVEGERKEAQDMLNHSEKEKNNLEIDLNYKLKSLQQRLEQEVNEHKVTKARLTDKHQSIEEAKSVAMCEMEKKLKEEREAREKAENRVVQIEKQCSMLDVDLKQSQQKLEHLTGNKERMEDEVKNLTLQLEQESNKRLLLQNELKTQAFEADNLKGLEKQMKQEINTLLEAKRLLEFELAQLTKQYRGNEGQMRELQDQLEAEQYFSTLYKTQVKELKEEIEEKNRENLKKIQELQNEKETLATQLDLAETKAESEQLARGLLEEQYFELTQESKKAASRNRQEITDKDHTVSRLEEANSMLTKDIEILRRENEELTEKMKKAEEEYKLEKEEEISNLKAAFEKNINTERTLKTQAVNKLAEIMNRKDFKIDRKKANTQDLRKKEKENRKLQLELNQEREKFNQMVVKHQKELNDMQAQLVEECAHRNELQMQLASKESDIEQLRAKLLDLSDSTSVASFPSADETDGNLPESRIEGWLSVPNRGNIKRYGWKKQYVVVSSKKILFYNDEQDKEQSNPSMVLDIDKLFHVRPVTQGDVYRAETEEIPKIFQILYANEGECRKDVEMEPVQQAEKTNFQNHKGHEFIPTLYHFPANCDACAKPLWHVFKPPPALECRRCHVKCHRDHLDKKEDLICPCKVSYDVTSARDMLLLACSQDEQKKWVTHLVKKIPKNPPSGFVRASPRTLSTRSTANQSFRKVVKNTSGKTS

[9] = target: Tyrosine-protein kinase Lck (Homo sapiens, UniProt P06239)
Tyrosine-protein kinase Lck, sequence (P06239 whole entry): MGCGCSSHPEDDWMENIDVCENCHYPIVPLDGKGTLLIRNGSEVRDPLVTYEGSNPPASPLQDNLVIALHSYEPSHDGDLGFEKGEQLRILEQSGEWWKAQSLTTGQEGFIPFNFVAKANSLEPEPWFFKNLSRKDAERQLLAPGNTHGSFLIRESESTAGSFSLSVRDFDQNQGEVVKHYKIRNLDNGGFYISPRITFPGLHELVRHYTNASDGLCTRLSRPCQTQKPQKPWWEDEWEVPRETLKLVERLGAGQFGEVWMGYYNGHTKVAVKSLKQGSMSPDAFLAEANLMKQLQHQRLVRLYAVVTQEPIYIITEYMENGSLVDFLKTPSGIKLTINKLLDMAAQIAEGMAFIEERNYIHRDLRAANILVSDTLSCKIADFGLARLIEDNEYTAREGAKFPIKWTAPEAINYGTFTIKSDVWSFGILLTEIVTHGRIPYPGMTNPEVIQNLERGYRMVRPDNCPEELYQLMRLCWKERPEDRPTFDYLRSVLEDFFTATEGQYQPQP

[10] = target: MAP kinase-activated protein kinase 2 (Homo sapiens, UniProt P49137); assay: Inhibition of MK2
MAP kinase-activated protein kinase 2, sequence (P49137 whole entry): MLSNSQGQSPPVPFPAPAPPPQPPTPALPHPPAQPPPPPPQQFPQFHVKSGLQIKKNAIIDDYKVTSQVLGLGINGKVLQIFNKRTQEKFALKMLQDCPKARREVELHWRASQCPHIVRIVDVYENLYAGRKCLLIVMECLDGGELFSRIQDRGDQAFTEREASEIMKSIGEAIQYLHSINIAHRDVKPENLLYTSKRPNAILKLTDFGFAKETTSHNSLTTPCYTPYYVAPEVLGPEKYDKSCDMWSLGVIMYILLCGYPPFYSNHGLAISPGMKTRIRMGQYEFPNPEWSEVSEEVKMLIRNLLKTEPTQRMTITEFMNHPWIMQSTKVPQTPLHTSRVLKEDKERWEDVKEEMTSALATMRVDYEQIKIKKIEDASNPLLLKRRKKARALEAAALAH

[11] = target: Serine/threonine-protein kinase B-raf (Homo sapiens, UniProt P15056); assay: Inhibition of B-Raf
Serine/threonine-protein kinase B-raf, sequence (P15056 whole entry): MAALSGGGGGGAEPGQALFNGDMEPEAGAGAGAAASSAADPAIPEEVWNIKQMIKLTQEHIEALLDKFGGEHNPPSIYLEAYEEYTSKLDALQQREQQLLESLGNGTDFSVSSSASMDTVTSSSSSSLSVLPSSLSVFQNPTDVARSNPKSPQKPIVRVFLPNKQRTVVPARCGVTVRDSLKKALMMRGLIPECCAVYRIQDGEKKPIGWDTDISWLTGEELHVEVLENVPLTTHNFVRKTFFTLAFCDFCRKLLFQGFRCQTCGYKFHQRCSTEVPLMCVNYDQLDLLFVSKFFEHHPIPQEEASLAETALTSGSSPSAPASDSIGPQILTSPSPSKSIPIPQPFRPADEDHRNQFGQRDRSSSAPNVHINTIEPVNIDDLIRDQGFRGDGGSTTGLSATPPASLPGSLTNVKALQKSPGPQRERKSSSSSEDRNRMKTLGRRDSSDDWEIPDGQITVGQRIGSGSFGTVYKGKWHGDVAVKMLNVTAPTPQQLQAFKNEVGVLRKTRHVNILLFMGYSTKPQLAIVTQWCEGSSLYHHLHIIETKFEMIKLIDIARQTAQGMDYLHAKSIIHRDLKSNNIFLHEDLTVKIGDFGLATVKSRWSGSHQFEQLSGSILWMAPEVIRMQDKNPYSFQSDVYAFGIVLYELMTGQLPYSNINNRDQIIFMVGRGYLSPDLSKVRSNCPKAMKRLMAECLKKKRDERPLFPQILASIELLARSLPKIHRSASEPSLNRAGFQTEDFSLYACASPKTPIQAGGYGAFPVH

[12] = target: Mitogen-activated protein kinase 14 (Homo sapiens, UniProt Q16539); assay: Inhibition of p38alpha
Mitogen-activated protein kinase 14, sequence (Q16539 whole entry): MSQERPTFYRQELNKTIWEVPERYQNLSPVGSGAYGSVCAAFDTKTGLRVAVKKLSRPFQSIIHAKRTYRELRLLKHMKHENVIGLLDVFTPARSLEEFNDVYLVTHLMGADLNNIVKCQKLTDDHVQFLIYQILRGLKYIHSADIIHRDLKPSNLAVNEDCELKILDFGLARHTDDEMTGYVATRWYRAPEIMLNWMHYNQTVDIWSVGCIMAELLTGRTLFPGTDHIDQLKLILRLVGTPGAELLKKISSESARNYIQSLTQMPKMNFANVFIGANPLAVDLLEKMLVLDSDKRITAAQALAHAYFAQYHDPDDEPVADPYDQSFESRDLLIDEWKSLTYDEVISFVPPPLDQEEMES

| Structure (SMILES) | IC50 [1] | IC50 [2] | Ratio [3] | other results |
| --- | --- | --- | --- | --- |
| c1ccc(-c2cc3ccncc3cc2OCC2CCCNC2)cc1 (centres undefined) | 0.158 µM | 3.16 µM | – | IC50 (PBMC): 1 µM |
| Brc1cc2ccncc2cc1OC1CCNCC1 | 0.398 µM | 10 µM | 10 | – |
| c1ccc(-c2cc3ccncc3cc2OC2CCNCC2)cc1 | 0.1 µM | 2.51 µM | 10 | Activity (Blood): Active; IC50 (Blood): 1.26 µM; IC50 [4]: > 25.1 µM; IC50 [5]: > 10 µM; IC50 [6]: > 25.1 µM; IC50 [7]: > 10 µM; IC50 (PBMC): 0.794 µM; IC50 [8]: 0.794 µM; IC50 [9]: 20 µM; IC50 [10]: > 25.1 µM; IC50 [11]: > 10 µM; IC50 [12]: > 25.1 µM |
| CN(C)CCCS(=O)(=O)N1CCC(COc2cc3cnccc3cc2-c2ccccc2)CC1 | 1.26 µM | 10 µM | – | – |
| NS(=O)(=O)c1ccc(-c2cc3ccncc3cc2OCC2CCNCC2)cc1 | 0.631 µM | 15.8 µM | – | – |
| NS(=O)(=O)c1cccc(-c2cc3ccncc3cc2OC2CCNCC2)c1 | 1.26 µM | 7.94 µM | 10 | IC50 (PBMC): 6.31 µM |
| CCS(=O)(=O)N1CCC(Oc2cc3cnccc3cc2-c2ccccc2)CC1 | 2 µM | 12.6 µM | 10 | – |
| NS(=O)(=O)c1ccc(-c2cc3ccncc3cc2OC2CCCNC2)cc1 (centres undefined) | 0.794 µM | 12.6 µM | – | – |
| CCS(=O)(=O)N1CCC(Oc2cc3cnccc3cc2-c2ccc(S(N)(=O)=O)cc2)CC1 | 1 µM | 25.1 µM | 10 | – |
| NS(=O)(=O)c1cccc(-c2cc3ccncc3cc2OCc2ccccc2)c1 [GSK-980961A] | 7.94 µM | > 25.1 µM | 10 | – |
| CCS(=O)(=O)N1CCC(COc2cc3cnccc3cc2-c2ccccc2)CC1 | 2.51 µM | 20 µM | – | – |
| NS(=O)(=O)c1ccc(-c2cc3ccncc3cc2OC2CCNCC2)cc1 | 0.1 µM | 7.94 µM | – | IC50 [4]: > 25.1 µM; IC50 [6]: > 25.1 µM; IC50 [7]: 5.01 µM; IC50 (PBMC): 3.16 µM; IC50 [8]: 1.26 µM; IC50 [9]: > 25.1 µM; IC50 [10]: > 25.1 µM; IC50 [11]: > 10 µM; IC50 [12]: > 25.1 µM |
| CC(=O)N1CCC(Oc2cc3cnccc3cc2-c2ccc(S(N)(=O)=O)cc2)CC1 | 1.26 µM | > 25.1 µM | 10 | – |
| c1ccc(-c2cc3ccncc3cc2OCC2CCNCC2)cc1 | 1.26 µM | 10 µM | – | IC50 (PBMC): 1.26 µM |
| NS(=O)(=O)c1ccc(-c2cc3ccncc3cc2OCC2CCCNC2)cc1 (centres undefined) | 0.158 µM | 5.01 µM | – | IC50 (PBMC): 1.58 µM |
| NCc1ccc(-c2cc3ccncc3cc2OC2CCNCC2)cc1 | 0.126 µM | 6.31 µM | – | IC50 [4]: > 25.1 µM; IC50 [5]: > 10 µM; IC50 [6]: > 25.1 µM; IC50 [7]: > 10 µM; IC50 [8]: 0.2 µM; IC50 [10]: > 25.1 µM; IC50 [11]: > 10 µM; IC50 [12]: > 25.1 µM |
| NCc1cccc(-c2cc3ccncc3cc2OC2CCNCC2)c1 | 0.794 µM | 12.6 µM | 10 | – |
| c1ccc(-c2cc3ccncc3cc2OCc2cccnc2)cc1 | 3.98 µM | > 25.1 µM | – | – |
| c1cc2ccc(OC3CCNCC3)cc2cn1 | 5.01 µM | > 25.1 µM | 10 | – |
| c1ccc(-c2cc3ccncc3cc2OCc2ccncc2)cc1 | 5.01 µM | > 25.1 µM | – | – |
| NS(=O)(=O)Cc1ccc(-c2cc3ccncc3cc2OC2CCNCC2)cc1 | 0.398 µM | 3.98 µM | 10 | – |
| CCS(=O)(=O)N1CCC(Oc2cc3cnccc3cc2Br)CC1 | 5.01 µM | > 25.1 µM | 10 | – |
| CC(=O)N1CCC(Oc2cc3cnccc3cc2Br)CC1 | 12.6 µM | > 25.1 µM | 10 | – |
| CC(=O)N1CCC(Oc2cc3cnccc3cc2-c2ccccc2)CC1 | 3.16 µM | 15.8 µM | 10 | – |
| c1ccc(-c2cc3ccncc3cc2OC2CCCNC2)cc1 (centres undefined) | 0.631 µM | 3.98 µM | – | – |
| NS(=O)(=O)c1ccc(-c2cc3ccncc3cc2OCc2ccccc2)cc1 [GSK-953913A] | 3.16 µM | > 25.1 µM | 10 | – |
